From ChEMBL document CHEMBL1132986, “Novel and selective calcitonin-inducing agents” (J Med Chem, 2000)

Columns and labels:
[1] = target: T1, Phosphodiesterase 4 (Homo sapiens, UniProt P27815+Q08499+Q07343+Q08493); experiment: PDE4 30 assay to measure the percent rolipram activity of the PDE4 assay at 30 uM concentration of the compound.; assay type: protein assay
How it was run: (§1)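 U937 PDE4 preparation, 1 µM [3H]cAMP, 37 °C, test compound at 30 µM. Activity scaled to rolipram: no rolipram inhibition = 0%, full rolipram inhibition (10 µM) = 100%.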

[2] = system: C3 cells; experiment: Calcitonin (CT) secretion/RIA assay to measure the ability of compound to increase cellular levels and secretion of human CT.
[3] = system: C3 cells; experiment: CT-luci reporter gene assay to measure the ability to increase transcription of a […] linked to the human CT gene.
[4] = target: T1, Phosphodiesterase 4; experiment: Concentration at which 50% of the activity of the Phosphodiesterase 4 from Human U937 cells is inhibited; assay type: cell-based; conditions: u-937
[5] = system: Rattus norvegicus; experiment: The compound was tested for its bone protection activity at 30 mg/kg/day by intra peritoneal administration.; assay type: functional
How it was run: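 Mature female Sprague-Dawley rats, bilaterally ovariectomized or sham-operated, 4-5 days recovery; compound in 1% Tween 80 in saline, i.p. 30 mg/kg/day for 4 weeks; 7-8 rats per group. Proximal tibia trabecular BMD by QCT under ketamine/xylazine/acepromazine; % protection with OVX = 0%, sham = 100%; p < 0.05.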

[6] = system: Rattus norvegicus; experiment: The compound was tested for its bone protection activity at 50 mg/kg/day by oral administration.
[7] = target: T1, Phosphodiesterase 4; experiment: PDE4 30 assay to measure the percent rolipram activity of the PDE4 assay at 30 micro M concentration of the compound.; assay type: protein assay; how it was run: as §1
[8] = system: C3 cells; experiment: CT-luci reporter gene assay to measure the ability to increase transcription of a […] linked to the human CT gene.; remark: listed apart in the source
[9] = target: T1, Phosphodiesterase 4; experiment: Percent rolipram activity at 30 uM (PDE 30 assay); assay type: protein assay; how it was run: as §1

Row | PDE4 inhibition relative to rolipram [1] | IC50 [4] | PDE4 inhibition relative to rolipram [7] | Rolipram activity [9] | Structure (SMILES) | CTS [2] | TAR [3] | Protection [5] | Protection [6] | TAR [8]
1 | 71% | 4.1 µM |  |  | CCCCn1c(=O)c2c(ncn2S(=O)(=O)CCCCl)n(CCCC)c1=O | 3.6 | 2.1 | 47% | 50% | 
2 |  |  |  | 100% | CCCCn1c(=O)c2c(ncn2CC(C)=O)n(CCCC)c1=O [DENBUFYLLINE] | 3.5 |  | 49% |  | 2.1
3 |  | 6 µM | 58% |  | CCCCn1c(=O)c2c(ncn2S(=O)(=O)c2c(C)cc(C)cc2C)n(CCCC)c1=O | 4 |  | 50% |  | 1.9
4 | 92% |  |  |  | CCCCn1c(=O)c2c(ncn2S(=O)(=O)c2cc(C)ccc2C)n(CCCC)c1=O | 6.6 | 2.6 |  |  | 
5 | 15% |  |  |  | CCCCn1c(=O)c2c(ncn2S(=O)(=O)CCCC)n(CCCC)c1=O | 4.7 | 2 | 23% |  | 
6 |  |  | 48% |  | CCCCn1c(=O)c2c(ncn2S(=O)(=O)c2cccs2)n(CCCC)c1=O | 2.9 |  |  |  | 2.2
7 | 5% |  |  |  | CCCCn1c(=O)c2c(ncn2S(=O)(=O)c2ccccc2)n(CCCC)c1=O | 3.9 | 1.9 |  |  | 
8 | 54% |  |  |  | CCCCn1c(=O)c2c(ncn2S(=O)(=O)CCC)n(CCCC)c1=O | 2.2 | 2.3 |  |  | 
9 | 84% | 25.2 µM |  |  | CCCCn1c(=O)c2c(ncn2S(C)(=O)=O)n(CCCC)c1=O | 4.7 | 1.9 |  |  | 
10 | 86% |  |  |  | CCCCn1c(=O)c2c(ncn2S(=O)(=O)c2cc(F)ccc2C)n(CCCC)c1=O | 6.6 | 2.8 |  |  | 

More lines, now with the values behind:

Row | Structure (SMILES) | PDE4 inhibition relative to rolipram [1] | IC50 [4] | PDE4 inhibition relative to rolipram [7] | Rolipram activity [9] | CTS [2] | TAR [3] | Protection [5] | Protection [6] | TAR [8]
11 | CCCCn1c(=O)c2c(ncn2S(=O)(=O)c2ccccc2F)n(CCCC)c1=O | 53% |  |  |  | 1.7 | 2 |  |  | 
12 | CCCCn1c(=O)c2c(ncn2S(=O)(=O)c2cccc3ccccc23)n(CCCC)c1=O |  |  | 17% |  | 4.5 |  | 37% |  | 2.5
13 | CCCCOc1ccc(S(=O)(=O)n2cnc3c2c(=O)n(CCCC)c(=O)n3CCCC)cc1 | 54% |  |  |  | 5 |  |  |  | 2.2
14 | CCCCn1c(=O)[nH]c(=O)c2c1ncn2S(=O)(=O)c1ccc(OC)c(OC)c1 |  |  | 25% |  | 0.8 |  |  |  | 1.3
15 | CCCCn1c(=O)c2c(ncn2S(=O)(=O)c2ccccc2C(=O)OC)n(CCCC)c1=O | 61% | 1.3 µM |  |  | 3.1 | 3.5 |  |  | 
16 | CCCCn1c(=O)c2c(ncn2S(=O)(=O)c2ccc(OC(F)(F)F)cc2)n(CCCC)c1=O | 0% |  |  |  | 4.9 |  |  |  | 2
17 | CCCCn1c(=O)c2c(ncn2S(=O)(=O)c2cccc([N+](=O)[O-])c2)n(CCCC)c1=O | 37% |  |  |  | 2.9 | 2 | 30% |  | 
18 | CCCCn1c(=O)n(CC2CCC2)c(=O)c2c1ncn2S(=O)(=O)c1ccc(OC)c(OC)c1 |  |  | 87% |  | 0.9 |  |  |  | 2.9
19 | CCCCn1c(=O)c2c(nc(C)n2S(=O)(=O)c2ccccc2)n(CCCC)c1=O |  |  | 100% |  | 4 |  |  |  | 1.7
20 | CCCCn1c(=O)c2c(ncn2S(=O)(=O)Cc2ccccc2)n(CCCC)c1=O |  | 3.2 µM | 7% |  | 5.1 |  | 25% |  | 2.3
21 | CCCCn1c(=O)c2c(ncn2S(=O)(=O)c2ccc(OC)cc2)n(CCCC)c1=O | 49% |  |  |  | 4.6 | 1.9 |  |  | 
22 | CCCCn1c(=O)c2c(nc(C)n2S(=O)(=O)c2ccc(OC)c(OC)c2)n(CCCC)c1=O |  |  | 100% |  | 2.6 |  |  |  | 1.5
23 | CCCCn1c(=O)n(CCC(C)C)c(=O)c2c1ncn2S(=O)(=O)c1ccc(OC)c(OC)c1 |  |  | 86% |  | 3.7 |  |  |  | 2.6
24 | CCCCn1c(=O)c2c(ncn2S(=O)(=O)c2ccc(C(C)(C)C)cc2)n(CCCC)c1=O |  |  | 33% |  | 5.1 |  |  |  | 1.8
25 | CCCCCCCCS(=O)(=O)n1cnc2c1c(=O)n(CCCC)c(=O)n2CCCC | 12% |  |  |  | 4.7 | 2.1 |  |  | 
26 | CCCCn1c(=O)c2c(nc(C)n2S(=O)(=O)c2cccc3ccccc23)n(CCCC)c1=O |  |  | 94% |  | 2.2 |  |  |  | 1.7
27 | CCCCn1c(=O)n(CC=C(C)C)c(=O)c2c1ncn2S(=O)(=O)c1ccc(OC)c(OC)c1 |  |  | 77% |  | 3.7 |  |  |  | 2.8
28 | CCCCn1c(=O)n(CC2CC2)c(=O)c2c1ncn2S(=O)(=O)c1ccc(OC)c(OC)c1 |  |  | 97% |  | 0.7 |  |  |  | 2.8
29 | CCCCn1c(=O)c2c(ncn2S(=O)(=O)c2ccc(NO)cc2)n(CCCC)c1=O | 18% |  |  |  | 5.6 |  |  |  | 2
30 | CCCCn1c(=O)c2c(nc(C)n2S(=O)(=O)c2cccc([N+](=O)[O-])c2)n(CCCC)c1=O |  |  | 85% |  | 3.7 |  |  |  | 1.8
31 | CCCCn1c(=O)c2c(nc(C)n2S(=O)(=O)CCCCl)n(CCCC)c1=O |  |  | 95% |  | 4.1 |  |  |  | 1.7
32 | CCCCn1c(=O)c2c(ncn2S(=O)(=O)c2ccc(OC)c(OC)c2)n(CCCC)c1=O | 59% | 1.2 µM |  |  | 4.7 |  | 35% |  | 2.5
33 | CCCCn1c(=O)c2c(ncn2S(=O)(=O)c2cc(C)c(Cl)cc2C)n(CCCC)c1=O |  | 23.3 µM | 72% |  | 5.3 |  | 52% |  | 2.5
34 | CCCCCCCCn1c(=O)c2c(ncn2S(=O)(=O)c2ccc(OC)c(OC)c2)n(CCCC)c1=O |  |  | 0% |  | 1.1 |  |  |  | 0.7
